# Results of several laboratories.
# Protocols differ between the studies behind these lines.
# Target: Tyrosine-protein kinase Lck (LCK, Homo sapiens, UniProt P06239)
Compound,test,setting,remaining binding [%]
C=CC(=O)N1CCC(C(=O)NCC(=O)N2CCN(c3nc(-c4cnc(N)nc4C(F)F)nc(N4CCOCC4)n3)CC2)CC1,"binding, competition with immobilised ligand",1 µM,90
CCN1CCN(Cc2ccc(C(=O)Nc3ccc(C)c(Oc4ccc5c(c4)CC(=O)N5)c3)cc2C(F)(F)F)CC1,"binding, competition with immobilised ligand",1 µM,22
O=C(NCCCN1CCOCC1)c1ccc(Nc2ncc(Cl)c(-c3ccc(Cl)s3)n2)cc1,"binding, competition with immobilised ligand",1 µM,100
O=C(NCC1CCOCC1)c1n[nH]cc1NC(=O)c1c(F)cccc1F,"binding, competition with immobilised ligand",1 µM,100
CCCOc1ccc([C@@H]2[C@@H](C(=O)O)[C@H](c3ccc4c(c3)OCO4)CN2CC(=O)Nc2c(CC)cccc2CC)cc1,"cell-free assay, competition with immobilised ligand",1 µM,100
c1cnn2ncc(-c3ccnc(N4CCC45COC5)n3)c2c1,binding,1 µM,99
O=C(NCCCN1CCOCC1)c1ccc(Nc2nccc(-c3cc4ccccc4s3)n2)cc1,"binding, competition with immobilised ligand",1 µM,76
CN(CCCC(F)(F)F)c1nccc(-c2cnn3ncccc23)n1,binding,1 µM,89
C[C@@H](c1ccc(-n2cnc3c(N)ncnc32)cc1)N1CCc2nn(C)c(Cc3ccccc3)c2C1=O,"binding, competition with immobilised ligand",0.1 µM,94
O=C(c1ccc(Nc2ncc(Cl)c(-c3cc4ccccc4s3)n2)cc1)N1CCC(N2CCCC2)CC1,"binding, competition with immobilised ligand",1 µM,21
N#Cc1ccc(Nc2ccc3[nH]c(=O)[nH]c3c2)c(Cl)c1,"cell-free assay, competition with immobilised ligand",1 µM,100
COc1cnc(Nc2cccc(S(N)(=O)=O)c2)nc1N1CCN(c2ccccc2)C(=O)C1,"binding, competition with immobilised ligand",1 µM,100
CN([C@@H]1CCc2c(CC(=O)O)c3cc(S(C)(=O)=O)ccc3n2C1)S(=O)(=O)c1ccc(F)cc1,"cell-free assay, competition with immobilised ligand",1 µM,100
C[C@@H]1CCN(c2nccc(-c3cnn4ncccc34)n2)C1,binding,1 µM,93
CNC(=O)c1ccc(Nc2ncc(C(F)(F)F)c(NCc3nccnc3N(C)S(C)(=O)=O)n2)cc1,"cell-free assay, competition with immobilised ligand",0.1 µM,87
FC(F)(F)Oc1cccc(-c2cnc3ccc(-c4ccncc4)nn23)c1,"cell-free assay, competition with immobilised ligand",5 µM,35
